Reference: paper PMC5474437 (EBioMedicine, 2017)

Assays:
[1] = target: human neutrophil peptide 1 (human); test: SPR
[2] = system: Apoe−/− HNP1tg/tg mice on high-fat diet; test: Atherosclerotic lesions in aortic root, HNP1-transgenic Apoe−/− mice; assay type: in vivo, mouse; conditions: transgenic HNP1 expression, high-fat diet 4 weeks, Ly6G staining, n=10
In short: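 Female Apoe−/− HNP1tg/tg mice (C57Bl/6 background, backcrossed ≥10 generations) fed high-fat diet (21% fat, 0.15% cholesterol) for 4 weeks. Frozen aortic root sections stained with anti-Ly6G (1A8, 1:100), then secondary antibody 30 min at room temperature, with DAPI nuclear counterstain. Images analysed by fluorescence microscopy.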

[3] = system: Apoe−/− HNP1tg/tg mice; test: Plasma lipids and FPLC lipoprotein fractions, HNP1-transgenic mice; assay type: in vivo, mouse; conditions: transgenic HNP1 expression
In short: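 Female Apoe−/− HNP1tg/tg mice and Apoe−/− littermates were fed high-fat diet (21% fat, 0.15% cholesterol) for 4 weeks. Plasma was stored at −80 °C and triglycerides were measured enzymatically with a kit. For lipoprotein profiles, plasma from 10 animals per group was pooled (0.25 ml) and FPLC gel-filtered on two Superose 6 columns in series.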

[4] = system: Apoe−/− mice; test: Plasma lipids after repeated HNP1 treatment; assay type: in vivo, mouse; conditions: 10 μg every other day i.v., 4 weeks, n = 8–11 per group
In short: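 Female Apoe−/− mice on high-fat diet (21% fat, 0.15% cholesterol) for 8 weeks received peptide (10 μg i.v., every other day) or PBS i.v. over the last 4 weeks. Plasma triglycerides were measured enzymatically with a kit. Blood leukocytes were counted by flow cytometry after red cell lysis, using CD115/CD11b/CD45/Gr1 staining and counting beads. n = 8–11 per group; one-way ANOVA with Bonferroni test.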

[5] = system: Apoe−/− HNP1tg/tg mice; test: Blood cell counts by flow cytometry, HNP1-transgenic mice; assay type: in vivo, mouse; conditions: transgenic HNP1 expression, vs Apoe−/−, high-fat diet 4 weeks, n = 10
In short: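 Female Apoe−/− HNP1tg/tg mice and Apoe−/− littermates (C57Bl/6 background, ≥10 backcross generations) fed high-fat diet (21% fat, 0.15% cholesterol) for 4 weeks. Blood red cells were lysed (150 mM NH4Cl, 10 mM KHCO3, 0.1 mM diNaEDTA, pH 7.4) and HBSS-washed. Cells were stained for CD115, CD11b, CD45 and Gr1 and analysed by flow cytometry; absolute counts came from counting beads.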

[6] = system: plasma lipoprotein fractions (VLDL, LDL, HDL); test: Dot blot of lipoprotein fractions of HNP1-treated mice; assay type: binding, mouse; conditions: HNP1 10 μg i.v., plasma after 24 h
In short: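 Apoe−/− mice on high-fat diet received 10 μg i.v.; plasma collected after 24 h, pooled (10 animals per group, 0.25 ml) and fractionated by FPLC gel filtration on two Superose 6 columns in series. Fractions spotted on nitrocellulose, blocked in 1% milk/PBS (0.5–1.0 h, RT), probed overnight at 4 °C with anti-HNP1, ApoA, ApoB or ApoC3 (1:5000), HRP secondary 1:5000 (1 h, RT), ECL chemiluminescence.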

[7] = system: plasma cholesterol / lipoproteins of hypercholesterolemic mice; test: Precipitation of lipid-bound HNP1 from plasma with anti-HNP1 magnetic beads; assay type: binding, mouse; conditions: dot blot of precipitate
In short: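 Anti-HNP monoclonal antibody (100 μg) coupled overnight at room temperature to 3.3 × 108 magnetic beads in 1 M ammonium sulfate. Washed beads, at 2 × 109 beads/ml, added to 50 μl plasma from hypercholesterolemic mice incubated with the peptide, then rotated overnight at room temperature. Beads removed; precipitated samples spotted on nitrocellulose and probed by chemiluminescent dot blot with apolipoprotein antibodies.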

[8] = system: HepG2 cells; test: Lipid; assay type: cell-based, human
In short: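 HepG2 cells were grown in DMEM with 10% heat-inactivated FCS at 37 °C, 5% CO2. Human LDL (50 μg/ml) was pre-incubated 30 min at 37 °C with peptide (1 μg/ml) or PBS vehicle. Cells were then exposed to LDL for 2 h. Oil Red O staining followed, and the eluted dye gave relative lipid content.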

[9] = system: hepatocytes of C57BL/6 wild-type mice; test: Liver perfusion, Dil-LDL uptake in hepatocytes, wild-type mice; assay type: in vivo, mouse; conditions: Dil-LDL 50 μg/ml with HNP1 10 μg/ml, 20 min, 2 ml/min, normocholesterolemic WT mice, flow cytometry, n = 3 per group
In short: (§1)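 Anaesthetised mice underwent laparotomy with double-ligated vena cava. Portal vein cannulated; liver perfused 20 min at 2 ml/min with DiI-labelled human LDL (50 μg/ml) preincubated with 10 μg/ml peptide in PBS, or PBS alone. Liver minced, filtered (100 μm), spun 500 g 5 min, then 36% Percoll-HBSS 800 g 20 min. Top-phase hepatocytes analysed by flow cytometry as fold over background fluorescence; n = 3 per group, Mann-Whitney test.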

[10] = system: liver of Ldlr−/− mice; test: Liver perfusion, Dil-LDL uptake, Ldlr−/− mice; assay type: in vivo, mouse; conditions: Dil-LDL 50 μg/ml with HNP1 10 μg/ml, 20 min, 2 ml/min, n = 3 per group
In short: as §1

[11] = Plasma HNP1 levels in HNP1-transgenic mice, dot blot; assay type: in vivo, mouse; conditions: Apoe−/− HNP1tg/tg mice, high-fat diet 4 weeks, dot blot against recombinant HNP1
In short: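 Plasma from female HNP1-transgenic Apoe−/− mice after 4 weeks high-fat diet was spotted onto nitrocellulose and blocked in 1% non-fat milk/PBS (0.5–1.0 h, RT). Blots were probed overnight at 4 °C with anti-HNP1 (1:5000), washed in PBS/0.05% Tween 20, then given HRP secondary (1:5000, 1 h, RT) and 3 × 15 min washes. ECL chemiluminescence was the read-out.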

[12] = system: mice expressing HNP1; conditions: ref Abu-Fanne et al., 2016, cited from earlier work
[13] = system: Lp(a); conditions: ref Bdeir et al., 1999; cited from earlier work

Substance | Kd [1] [nM] | Number of lesional neutrophils [2] | HDL-cholesterol ([3]; FPLC, pooled plasma of 10 animals per group) | Plasma triglyceride levels ([3]; high-fat diet 4 weeks, n=10) | Plasma cholesterol levels after repeated treatment ([4]; vs baseline, PBS not different from baseline) | Plasma triglyceride levels and blood leukocyte counts after repeated treatment [4] | Blood counts of leukocyte subpopulations [5] | Detection of HNP1 in lipoprotein fractions ([6]; FPLC fractions, dot blot) | Apolipoproteins in HNP1-positive fractions ([6]; antibodies to ApoA1, ApoB, ApoC3) | Apolipoproteins in anti-HNP1 precipitate [7] | HNP1-assisted LDL clearance after LDLR silencing ([8]; Ldlr siRNA 100 nM, 24 h, HepG2) | LDL uptake by HepG2 ([8]; human LDL 50 μg/ml, HNP1 1 μg/ml, 2 h, Oil Red O elution) | LDL uptake in hepatocytes (portal vein perfusion) [9] | LDL uptake in the liver (portal vein perfusion), Ldlr−/− [10] | Plasma HNP1 levels [11] [µg/mL] | Total cholesterol and LDL plasma levels in mice expressing HNP1 ([12]; normocholesterolemic) | Lipid deposits in mice with transgenic HNP1 expression ([12]; prolonged periods of high fat diet feeding) | Interaction with Lp(a) [13]
human ApoB (from UniProt P04114 28-4563) (natural protein) | 2.45 | – | – | – | – | – | – | – | – | – | – | – | – | – | – | – | – | –
human neutrophil peptide 1 [HNP1] | – | The number of lesional neutrophils was not affected | HDL-cholesterol remained unaffected | triglyceride levels remained unaffected | lowered plasma cholesterol levels below baseline levels | not affected by HNP1 treatment | comparable between the groups | only detected in VLDL and LDL fractions but not in HDL fractions | ApoB and ApoC3 were detected but not ApoA1 | precipitate stained positive for ApoB and ApoC3 | silencing of LDLR abrogated HNP1-assisted LDL clearance | strongly enhanced LDL uptake | vast increase of LDL uptake in hepatocytes | failed to stimulate LDL uptake in the liver | 0.5 to 1 | total cholesterol levels as well as LDL plasma levels were reduced in mice expressing HNP1 | facilitated the development of very small lipid deposits | shown to interact with Lp(a)
human ApoC3 (from UniProt P02656 21-99) (natural protein) | 0.0358 | – | – | – | – | – | – | – | – | – | – | – | – | – | – | – | – | –
